The values below come from ChEMBL document CHEMBL1146096, “Slow-binding human serine racemase inhibitors from high-throughput screening of combinatorial libraries” (J Med Chem, 2006).

Where a SMILES comes first, the peptide text is derived from it. [ ]: non-standard residue; d: D form. The star is where a group is joined. Phe(4-CN) = N#Cc1ccc(C[C@H](N)C(=O)O)cc1; Hydrocinnamoyl = O=C(CCc1ccccc1)*; hPhe = N[C@@H](CCc1ccccc1)C(=O)O; 2Thi = N[C@@H](Cc1cccs1)C(=O)O; Orn = NCCC[C@H](N)C(=O)O

In the first experiment the target is T1, Serine racemase (Homo sapiens, UniProt Q9GZT4).
T1 sequence (Q9GZT4 whole entry): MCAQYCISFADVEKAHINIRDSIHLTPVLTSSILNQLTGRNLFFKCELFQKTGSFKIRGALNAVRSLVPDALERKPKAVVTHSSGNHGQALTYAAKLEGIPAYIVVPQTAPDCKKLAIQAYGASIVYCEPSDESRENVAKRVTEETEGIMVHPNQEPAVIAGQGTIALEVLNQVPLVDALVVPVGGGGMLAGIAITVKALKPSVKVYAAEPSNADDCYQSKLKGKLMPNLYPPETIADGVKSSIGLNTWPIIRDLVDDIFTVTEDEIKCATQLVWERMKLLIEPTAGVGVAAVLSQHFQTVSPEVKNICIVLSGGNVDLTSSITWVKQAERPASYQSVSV
The experiment can be described thus: Inhibition of human serine racemase. In short, it runs like this:
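His-tagged hSR expressed in E. coli BL21 and Ni-NTA purified. Combined racemization plus elimination rate coupled via DAAO and LDH; NADH decrease read at 340 nm. Mix: 200 mM TEA·HCl, 150 mM KCl, 50 µM PLP, 5 mM MgCl2, 2.5 mM ATP, 10 mM DTT, 0.3 mM NADH. Varied L-serine against fixed inhibitor levels (0–2 mM), 40 min preincubation. KI obtained by global fit of data.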
As to `CC[C@@H](C)[C@H](NC(=O)[C@H](Cc1c[nH]cn1)NC(=O)CCc1ccccc1)C(N)=O`, the Ki turned out to be 610 µM.

Regarding `NC(=O)[C@H](CCc1ccccc1)NC(=O)[C@H](Cc1cnc[nH]1)NC(=O)CCc1ccccc1` (Hydrocinnamoyl-His-[hPhe]-NH2), the affinity corresponds to a Ki of 320 µM.

The target in the next experiment is T2, Serine racemase (Homo sapiens) (UniProt Q9GZT4).
T2 sequence (whole entry): T1 sequence (Q9GZT4 whole entry)
Nature of the experiment: Inhibition of human serine racemase at 2 mM. In a few lines: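 Recombinant His-tagged hSR (E. coli, Ni-NTA). Inhibitor tested at 2 mM in a DAAO/LDH-coupled assay of total racemization plus elimination, with the NADH decrease followed at 340 nm. Buffer: 200 mM TEA·HCl, 150 mM KCl, 50 µM PLP, 5 mM MgCl2, 2.5 mM ATP, 10 mM DTT. L-serine substrate. Reported as percent decrease in activity.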
Regarding `NC(=O)[C@H](Cc1cccc(C(=O)c2ccccc2)c1)NC(=O)[C@H](Cc1ccccc1)NC(=O)COCC(=O)O`, the inhibition worked out at 4%.

Consider `CSCC[C@H](NC(=O)N1C(=O)OC[C@@H]1c1ccccc1)C(=O)N[C@@H](CCC(=O)O)C(N)=O`, for which the inhibition amounted to 8%.

In turn, `NC(=O)[C@H](CCc1ccccc1)NC(=O)[C@H](Cc1c[nH]cn1)NC(=O)CCc1ccccc1` (Hydrocinnamoyl-His-[hPhe]-NH2) registered an inhibition of 70%.

As to `CC[C@@H](C)[C@H](NC(=O)[C@H](Cc1c[nH]cn1)NC(=O)CCc1ccccc1)C(N)=O`, the inhibition was 74%.

Compound `CCC(C)C[C@H](NC(=O)CCc1ccccc1)C(=O)N[C@@H](Cc1c[nH]cn1)C(N)=O` (stereo partly specified) yielded an inhibition of 54%.

`NCCCC[C@H](NC(=O)[C@H](Cc1c[nH]cn1)NC(=O)CCc1ccccc1)C(N)=O` (Hydrocinnamoyl-His-Lys-NH2): the inhibition amounted to 40%.

`NCCC[C@H](NC(=O)[C@H](Cc1c[nH]cn1)NC(=O)CCc1ccccc1)C(N)=O` (Hydrocinnamoyl-His-[Orn]-NH2) returned an inhibition of 49%.

`N#Cc1ccc(C[C@H](NC(=O)c2ccc(-c3ccccc3)cc2)C(=O)NC2(C(N)=O)CCC(O)CC2)cc1` (stereo partly specified) yielded an inhibition of 0%.

In turn, `CC(C)C[C@H](NC(=O)[C@H](Cc1c[nH]cn1)NC(=O)CCc1ccccc1)C(N)=O` (Hydrocinnamoyl-His-Leu-NH2) yielded an inhibition of 57%.

The compound `NC(=O)[C@H](Cc1cccs1)NC(=O)[C@H](Cc1c[nH]cn1)NC(=O)CCc1ccccc1` (Hydrocinnamoyl-His-[2Thi]-NH2) yielded an inhibition of 68%.

With `CC[C@@H](C)[C@H](NC(=O)[C@H](Cc1c[nH]cn1)NC(=O)CCc1ccccc1)C(=O)NCCOCCOCNC(=O)CCC(N)=O`, the inhibition is 0%.

The compound `NC(=O)C[C@H](NC(=O)CCc1ccccc1)C(=O)N[C@@H](Cc1c[nH]cn1)C(N)=O` (Hydrocinnamoyl-Asn-His-NH2) returned an inhibition of 42%.

`CC[C@@H](C)[C@H](NC(=O)[C@H](CO)NC(=O)/C=C/c1cccnc1)C(N)=O` came in with an inhibition of 10%.

As to `N#Cc1ccc(C[C@H](NC(=O)CCc2ccccc2)C(=O)N[C@@H](Cc2c[nH]cn2)C(N)=O)cc1` (Hydrocinnamoyl-[Phe(4-CN)]-His-NH2), the inhibition came to 72%.
